Bioassay records from PubChem BioAssay.
Arr AP2 block = inhibitors of beta-arrestin/AP2 binding, primary screen, biochemical, GPCR trafficking, flow cytometry | inhibition, % at 10 µM | FITC-arrestin peptide / GST-AP2 beads; AP2 beta2 appendage carries R879A mutation | 340,000 compounds, 0.31% hits | beta-arrestin 1 C-terminal peptide binding to AP2 beta2-adaptin appendage (human);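 active = inhibition above a set limit, near 3 SD of compounds lacking own fluorescence, cut at about 54% in these data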;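 note: plate controls were DMSO wells for no effect and 5 µM unlabelled arrestin peptide for full effect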
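Assay system: GST-AP2 R879A bound to glutathione beads, E. coli-expressed; Medium: PBS with 0.05% Tween 20 and 0.1% BSA; Also added: fluorescein-tagged arrestin peptide at 50 nM final; Timing: 12 min plus 1 h, RT; Measured by: flow cytometry, FL1 (488/535 nm); Evaluation: percent drop in bead-associated FITC signal.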
DSG3 Ab inh = inhibitors of pemphigus antibody binding to DSG3, primary screen, biochemical, bead-based, flow cytometry, scFv-GFP; AID 588358, 2011; binding (percent of control), % at 10 µM; DSG3-coupled beads, scFv-anti-DSG3-GFP binding; hits give low values; 310,000 compounds, 0.48% hits; Desmoglein-3 (Homo sapiens), P32926;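 active = binding more than 3 SD below its plate's average and above zero; inconclusive = below that plate limit but binding exactly zero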;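 note: hits lower antibody fragment binding to DSG3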
T cell modulator = modulators of CD8 T cell-vesicle binding, primary screen, mouse 2C CD8+ T cells, flow cytometry. 2C CD8+ T cell-vesicle binding; hits give low values. response (vesicle binding), % at 7 µM. 330,000 compounds, 0.068% hits;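 active = response, share of CD8 T cells binding vesicles, and their 90th percentile fluorescence all below set limits, cut at about 80% in these data, passing the limit was not always enough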;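 note: values below 100% mean blocked vesicle binding to the CD8+ T cells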
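material = purified 2C TCR transgenic mouse naive CD8+ T cells | controls = Unloaded micro-vesicles (low), QL9 vesicles with 0.7% DMSO (high) | detection = cytometric PE anti-B7-1 and Alexa647 anti-CD8 signals after 1% paraformaldehyde fixation | incubation = binding step 1.5 h, 37 °C, antibody labelling 20 min, ice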
JMJD2C inh = inhibitors of GASC-1 histone demethylase, primary screen, biochemical, fluorescence, DELFIA europium | inhibition, % at 2.35 µM | GST-JMJD2C(1-420) H3K9me3 demethylation | Lysine-specific demethylase 4C (Homo sapiens), Q9H3R0 | 330,000 compounds, 0.069% hits | AID 2099, 2009;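 active = more than half of a compound's replicate wells show inhibition beyond 50%, single wells judged on their own value; inconclusive = some, but no more than half, of replicates pass 50% inhibition; inactive = no replicate passes 50% inhibition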;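 note: signal counts dimethyl H3K9 product captured on neutravidin plate; 0% = median of DMSO wells and 100% = 0.3 times that DMSO median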
HDAC3 inh = HDAC3 deacetylase inhibitors, primary screen, biochemical, fluorescence, cell-free homogeneous; 320,000 compounds, 0.15% hits; inhibition, % at 8.3 µM; recombinant HDAC3, fluorogenic peptide/trypsin coupled; in the data active = inhibition above about 26%, passing the limit was not always enough; inconclusive = no clear call, values can overlap the other calls
LANA-H2A inh = blockers of LANA interaction with H2A/H2B – biochemical, FP readout, HTS, primary screen; Protein LANA1 (Human herpesvirus 8 type P (isolate GK18)), Q9QR71; cell-free LANA-H2A/H2B peptide, fluorescence polarization; inhibition, % (no concentration beside the values); 320,000 compounds, 0.6% hits; AID 2629, 2010; in the data active = inhibition mostly above about 10%, no sharp cut-off; inactive = mostly below about 6.7%
Active calls of the source: *; i = inactive; ? = inconclusive; . = not tested or not shown; + = active, no number. The list is not random: actives were taken first. Their share in the collection is about 1.6%.

SMILES	Arr AP2 block	DSG3 Ab inh	T cell modulator	JMJD2C inh	HDAC3 inh	LANA-H2A inh
CC(C)(CNc1ccc([N+](=O)[O-])cc1C#N)N1CCOCC1	23	77	407	24	2	2
CC1CCCN(CCCNC(=O)c2nn(C)c3c2CS(=O)(=O)c2ccccc2-3)C1 (stereo not drawn)	-12	100	297	10	1	0
Cc1ccc(C(=O)NCC(=O)OCC(=O)c2cc(C)n(Cc3ccco3)c2C)cc1	27	113	208	-6	-1	2
CC(=O)Oc1cccc(/C=C2\Sc3ccccc3C2=O)c1	-1	.	808	-24	4	14*
CNC(=O)c1ccc(NC(=O)CC2SC(N3CCCC3)=NC2=O)cc1 (stereo not drawn)	17	107	i	-1	0	50*
O=C(c1ccccc1Cl)N1CCC(O)(c2cccnc2)CC1	6	290	206	2	-1	5
Nc1c(C(=O)OCC2CCCO2)c2nc3ccccc3nc2n1-c1ccc2c(c1)OCCO2 (stereo not drawn)	.	.	217	0	-3	0
C=C(C)C(=O)Nc1cccc(C2=NOC3(C2)C[C@@H](C(N)=O)N(C(=O)/C(C)=C/C)C3)c1 (stereo partly drawn)	9	89*	514	-10	-5	4
COc1cc(OC)c(NC(=O)CC(=O)Nc2cc(Cl)c(OC)cc2OC)cc1Cl	7	114	230	-21	1	-3
O=c1oc(-c2ccco2)nc2c1cnn2-c1ccccc1	-7	.	280	2	62*	-1
Cc1ccc(/C=C2/SC(=S)N(CCC(=O)N3CCN(C)CC3)C2=O)cc1	-3	117	268	-16	2	0
COc1ccc(CNC(=O)COC(=O)C(CCSC)NC(=O)c2ccco2)cc1OC (stereo not drawn)	-1	105	277	-6	-4	117*
CC(=O)Nc1ccc2c(=O)n(-c3ccccc3)sc2c1	.	48*	.	.	.	.
N#Cc1ccc(Oc2cnccn2)cc1	7	93	304	1	-5	-3
C[C@H](OC(=O)N1CCN(C(c2ccccc2)c2ccccc2)CC1)[C@@H]1O[C@@]2(C)CCC[C@H]1O2	29	.	312	-4	7	3
CC1(C)Cc2ccccc2C(C(Cc2ccccc2)C(N)=O)=N1 (stereo not drawn)	32	98	504	-1	-8	6.5*
COCCC(=O)N1CCC(Oc2ccc(C(=O)N3CCCC(OC)C3)cc2)CC1 (stereo not drawn)	6	102	769	-5	.	.
COc1cc(C(=O)N/N=C/c2coc3ccc(Cl)cc3c2=O)ccc1O	9	.	315	-8	96*	-5
CCc1nc(N)c(C#N)c(-c2ccc(F)cc2)c1C	-2	106	168	2	-2	1
Cc1ccc(S(=O)(=O)NNC(=O)C(=O)NNS(=O)(=O)c2ccc(C)cc2)cc1	5	84	338	7	-5	-1
CC(C)(O)/C=C/C[C@](C)(O)C1CC[C@]2(C)C1[C@H](O[C@H]1O[C@@H](CO)[C@H](O)[C@@H](O)[C@@H]1O)CC1[C@@]3(C)CC[C@H](O)C(C)(C)C3[C@@H](O)C[C@]12C (stereo partly drawn)	1	96	492	6	-5	-1
Cc1ccc(S(=O)(=O)N2CCN(C(=O)C3CCN(C(=O)c4ccc(F)cc4)CC3)CC2)c(C)c1	10	111	135	0	-1	22*
Cc1ccc(NC(=O)c2cc(S(=O)(=O)N3CCCC3)cn2C)cc1C	3	18*	399	9	2	-8
N=C(N)c1ccc(N=Nc2c(O)ccc3c2[nH]c2ccccc23)cc1	41	69*	.	.	.	.
COC(=O)CC1C(=O)NCCN1Cc1cn(-c2ccc(C)cc2)nc1-c1cccc(C)c1 (stereo not drawn)	-13	.	487	-1	0	5
COc1ccccc1OCC(=O)N/N=C/c1cccc2cccnc12	41	.	309	-30	4	2
C/C(=N\Nc1ccc(S(N)(=O)=O)cc1[N+](=O)[O-])c1ccccc1O	16	72*	165	2	1	6
